Test [1] concerns the target Aldo-keto reductase family 1 member B1 (Rattus norvegicus) (UniProt P07943). In words: Inhibition of aldose reductase in rat lens homogenate at 100 uM. Summed up:
(§1)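 Crude enzyme was supernatant of rat lens homogenate. Reaction was started with NADPH at 30 °C, run 30 min and stopped with HCl. NADP was converted to a fluorescent product with NaOH/imidazole at 60 °C for 20 min. Read-out was fluorescence at ex 360/em 460 nm.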

The target of test [2] is Aldo-keto reductase family 1 member B1 (Rattus norvegicus, UniProt P07943). Put plainly: Inhibition of aldose reductase in rat lens homogenate. A digest of the protocol: as §1
In test [3] the target is Aldo-keto reductase family 1 member B1 (Rattus norvegicus) (UniProt P07943). Put plainly: Inhibition of aldose reductase in rat lens homogenate at 30 uM. A digest of the protocol:
as §1

Molecules are shown by their SMILES.

With `C[C@@H]1[C@H]2C3=CC[C@@H]4[C@@]5(C)CCC(=O)C(C)(C)[C@@H]5CC[C@@]4(C)[C@]3(C)CC[C@@]2(C)[C@@H](O)C[C@H]1C(=O)O` [DEMETHYLREGELIN], the inhibition (in general, the drop in the measured response relative to a control, in per cent) in test [1] was 26%. In test [2], the IC50 – broadly, the midpoint of a concentration-inhibition curve – is > 100 µM. In test [2], `CC1=C(O)C(=O)C=C2C1=CC=C1[C@@]2(C)CC[C@@]2(C)[C@@H]3C[C@@H](C)C(=O)C[C@]3(C)CC[C@]12C` [TINGENONE] gave an IC50 of 13 µM. Still for that read-out and setting: the result for `CC1=C2CC[C@H]3[C@@](C)(CC[C@@]4(C)[C@@H]5C[C@@H](C)C(=O)[C@@H](O)[C@]5(C)CC[C@]34C)[C@@H]2C[C@H](O)C1=O` [TRIPTOCALLINE A] reads 14 µM. Take `COc1cc([C@H]2c3cc(O)c(OC)cc3C[C@@H](CO)[C@@H]2CO)ccc1O` [ISOLARICIRESINOL]: the inhibition in test [1] stood at 36%. Further, the IC50 in test [2] is > 100 µM. For the molecule `C[C@@H]1[C@H]2C3=CC[C@@H]4[C@@]5(C)CC[C@H](O)C(C)(C)[C@@H]5CC[C@@]4(C)[C@]3(C)CC[C@@]2(C)[C@@H](O)C[C@H]1C(=O)O` [TRIPTERYGIC ACID A], the inhibition in test [1] was 27%. Besides, the IC50 in test [2] is > 100 µM. As for `CC1(C)CC[C@]2(C)CC[C@]3(C)C(=CC[C@@H]4[C@@]5(C)CCC(=O)C(C)(C)[C@@H]5CC[C@]43C)[C@@H]2C1`, the inhibition in test [1] was 3%. Besides, in test [2], the IC50 was > 100 µM. Molecule `CC1=C(O)C(=O)C=C2C1=CC=C1[C@@]2(C)CC[C@@]2(C)[C@@H]3C[C@@H](C)C(=O)[C@@H](O)[C@]3(C)CC[C@]12C` [TINGENIN B] yielded an IC50 in test [2] of 7 µM. Turning to `O=c1c2cc(O)c(O)cc2oc2cc(O)c([C@@H]3O[C@H](CO)[C@@H](O)[C@H](O)[C@H]3O)c(O)c12` [MANGIFERIN], the IC50 in test [2] amounted to 3.2 µM.

`CC1(C)C(=O)CC[C@]2(C)[C@H]3CC=C4[C@@H]5C[C@](C)(C(=O)O)C[C@H](O)[C@]5(C)CC[C@@]4(C)[C@]3(C)CC[C@@H]12`: the inhibition in test [1] was 25%. Moreover, the IC50 in test [2] is > 100 µM. `C[C@H]1C(=O)CC[C@@H]2[C@]1(C)CC[C@H]1[C@@]2(C)CC[C@@]2(C)[C@@H]3C[C@](C)(C(=O)O)CC[C@]3(C)CC[C@]12C` [MAYTENOIC ACID] showed an inhibition in test [1] of 44%. Moreover, the IC50 in test [2] is > 100 µM. On the same counts, the results for `C[C@@H]1[C@@]23CC[C@H]4[C@@](C)(CC[C@@]5(C)[C@@H]6C[C@](C)(C(=O)O)CC[C@]6(C)CC[C@]45C)[C@@H]2C[C@@H](O)[C@]1(O)OC3` [ORTHOSPHENIC ACID] are 19% and > 100 µM. `C[C@@H]1[C@@]23CC[C@H]4[C@@](C)(CC[C@@]5(C)[C@@H]6C[C@](C)(C(=O)O)CC[C@]6(C)CC[C@]45C)[C@@H]2CC[C@@]1(O)OC3` [SALASPERMIC ACID]: the inhibition in test [1] was determined as 2%. Moreover, the IC50 in test [2] was > 100 µM. As to `Oc1cc(O)c2c(c1)O[C@H](c1cc(O)c(O)c(O)c1)[C@H](O)C2` [EPIGALLOCATECHIN], the inhibition in test [3] was 19%. In test [2], the IC50 was > 30 µM. For the molecule `C[C@H]1C(=O)CC[C@@H]2[C@]1(C)CC[C@H]1[C@@]2(C)CC[C@@]2(C)[C@@H]3CC(C)(C)CC[C@]3(C)C[C@H](O)[C@]12C`, the inhibition in test [1] stood at 8%. Also, in test [2], the IC50 is > 100 µM. `C[C@H]1C(=O)CC[C@@H]2[C@]1(C)CC[C@H]1[C@@]2(C)CC[C@@]2(C)[C@@H]3C[C@](C)(CO)CC[C@]3(C)CC[C@]12C` [3-OXO-29-HYDROXYFRIEDELANE] came in with an IC50 in test [2] of 98 µM. Regarding `COc1cc([C@H]2c3c(cc(OC)c(O)c3OC)C[C@@H](CO)[C@@H]2CO)cc(OC)c1O`, the inhibition in test [1] is 10%. Moreover, the IC50 in test [2] was > 100 µM. In test [2], `CC(=O)OC[C@]12[C@@H](OC(=O)c3ccccc3)C[C@@H]3[C@@H](OC(C)=O)[C@]1(OC3(C)C)[C@H](C)C[C@H](OC(C)=O)[C@@H]2O` [CELAHIN C] gave an IC50 of 95 µM. In the case of `CC1(C)CC[C@]2(C)CC[C@]3(C)C(=CC[C@@H]4[C@@]5(C)CC[C@H](O)C(C)(C)[C@@H]5CC[C@]43C)[C@@H]2C1` [beta-AMYRIN], the inhibition in test [1] was 6%. In test [2], the IC50 was > 100 µM. Take `CC1(C)[C@@H](O)CC[C@]2(C)[C@H]3CC=C4[C@@H]5C[C@](C)(C(=O)O)C[C@H](O)[C@]5(C)CC[C@@]4(C)[C@]3(C)CC[C@@H]12` [MAYTENFOLIC ACID]: the IC50 in test [2] stood at 72 µM. `Oc1cc(O)c2c(c1)O[C@H](c1ccc(O)c(O)c1)[C@@H](O)C2` [CIANIDANOL] gave an inhibition in test [3] of 38%. Further, in test [2], the IC50 is > 30 µM. As for `COc1cc([C@H]2c3c(cc(OC)c(O)c3OC)C[C@@H](CO)[C@@H]2CO)ccc1O`, the inhibition in test [1] came out at 24%. The IC50 in test [2] is > 100 µM. `Oc1cc(O)c2c(c1)O[C@H](c1ccc(O)c(O)c1)[C@H](O)C2` [(-)-EPICATECHIN] showed an inhibition in test [3] of 41%. The IC50 in test [2] is > 30 µM. With `Cc1c(O)c(O)cc2c1CC[C@H]1[C@@]2(C)CC[C@@]2(C)[C@@H]3C[C@@H](C)C(=O)[C@@H](O)[C@]3(C)CC[C@]12C` [REGEOL A], in test [2], the IC50 came out at 30 µM. Molecule `C[C@H]1C(=O)[C@H](O)C[C@@H]2[C@]1(C)CC[C@H]1[C@@]2(C)CC[C@@]2(C)[C@@H]3C[C@](C)(C(=O)O)CC[C@]3(C)CC[C@]12C` [WILFOLIC ACID C] showed an inhibition in test [1] of 48%. For the same molecule, in test [2], the IC50 was found to be 100 µM. Consider `CC1(C)[C@@H](O)CC[C@]2(C)[C@H]3CC=C4[C@@H]5C[C@](C)(C(=O)O)C[C@@H](O)[C@]5(C)CC[C@@]4(C)[C@]3(C)CC[C@@H]12`, for which the IC50 in test [2] was 26 µM.

These data come from ChEMBL document CHEMBL1146592, “Structures of new friedelane-type triterpenes and eudesmane-type sesquiterpene and aldose reductase inhibitors from Salacia chinensis” (J Nat Prod, 2003).
